In ChEMBL document CHEMBL4359848, “Merging memantine and ferulic acid to probe connections between NMDA receptors, oxidative stress and amyloid-β peptide in Alzheimer's disease” (Eur J Med Chem, 2019):
Calls of active or inactive are those of the source. No cut-off for these calls is given here.

Experiments:
SH-SY5Y [1] = test: Neuroprotective activity in human SH-SY5Y cells assessed as reduction in H2O2-induced intracellular ROS formation at 10 uM preincubated for 24 hrs followed H2O2 addition and measured after 10 to 90 mins by DCFH-DA staining based assay; assay type: functional, cell-based
In short: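 SH-SY5Y cells pretreated 24 h with 10 μM compound, then loaded with 25 μM DCFH-DA for 45 min and challenged with 300 μM H2O2. Fluorescence (485/530 nm) followed from 10 to 90 min. Compared against H2O2 alone by Dunnett's test.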

SH-SY5Y [2] = test: Cytoprotective activity in human SH-SY5Y cells assessed as increase in HO1 protein level at 20 uM incubated for 24 hrs by Western blot analysis; assay type: functional
In short: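 SH-SY5Y human neuroblastoma cells (EMEM/Ham's F-12 with 10% heat-inactivated FBS, 37 °C, 5% CO2) treated 24 h at 10 or 20 μM, compound diluted from DMSO stock (final DMSO <0.1%). Whole-cell lysates in Tris/NaCl/EDTA/Triton buffer, SDS-PAGE and PVDF blot probed with anti-HO-1. Tubulin served as loading control, ECL detection, densitometry given as % of untreated control.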

Homo sapiens = species on record: Homo sapiens; test: Activation of alpha secretase in human H4 cells harboring swedish mutant form of APP assessed as increase in sAPPalpha protein level at 10 uM incubated for 24 hrs by Western blot analysis
H4 [3] = test: Cytotoxicity against human H4 cells harboring swedish mutant form of APP assessed as reduction in cell viability up to 20 uM incubated for 24 hrs by MTT assay; assay type: cell-based; conditions: h4, 24 h
SH-SY5Y [4] = test: Cytoprotective activity in human SH-SY5Y cells assessed as increase in HO1 protein level incubated for 24 hrs by Western blot analysis; assay type: functional, cell-based
In short: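 SH-SY5Y cells treated 24 h at 10 or 20 μM. Cells washed in ice-cold PBS, lysed in Tris/NaCl/EDTA/Triton buffer, equal protein run on reducing SDS-PAGE, blotted to PVDF. Probed with anti-HO-1 (1:1000), β-tubulin as loading control, ECL detection. Densitometry expressed as % of control ± SEM.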

SH-SY5Y [5] = test: Cytotoxicity against human SH-SY5Y cells assessed as reduction in cell viability up to 20 uM incubated for 24 hrs by MTT assay; assay type: cell-based
In short: (§1)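 SH-SY5Y cells plated at 2.5×10^4 per well and exposed 24 h to 1–50 μM. MTT at 1 mg/mL in complete medium for 4 h, then SDS solubilisation for 24 h and absorbance read. Viability given as % of untreated control. Dunnett's test, n = 3.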

SH-SY5Y [6] = test: Neuroprotective activity in human SH-SY5Y cells assessed as reduction in H2O2-induced intracellular ROS formation at 10 uM and measured for 30 to 300 mins by DCFH-DA staining based assay; assay type: functional, cell-based
In short: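 SH-SY5Y cells loaded with 25 μM DCFH-DA for 45 min, then given 10 μM compound together with 300 μM H2O2. Fluorescence read at ex 485/em 530 nm over 30–300 min. Compared against H2O2 alone by Dunnett's test.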

H4 [7] = test: Effect on total intracellular APP in human H4 cells harboring swedish mutant form of APP assessed as change in full length APP protein level at 10 uM incubated for 24 hrs by Western blot analysis; assay type: cell-based; conditions: h4, 24 h
In short: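 H4 cells bearing Swedish APP, kept in DMEM/10% FBS under hygromycin B and blasticidin S selection, treated 24 h with 10 μM. Lysates analysed by Western blot for full-length APP. Densitometry normalized to α-tubulin. One-way ANOVA with post-hoc test.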

SH-SY5Y [8] = test: Cytoprotective activity in human SH-SY5Y cells assessed as increase in HO1 mRNA expression level at 10 uM incubated for 6 hrs by RT-PCR analysis relative to control; assay type: functional
In short: (§2)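 SH-SY5Y cells in EMEM/F-12 (1:1) with 10% heat-inactivated FBS, 37 °C, 5% CO2, exposed 6 h to 10 μM compound, final DMSO <0.1%. Total RNA extracted and Nrf2 and HO-1 mRNA quantified by real-time RT-PCR with GAPDH as endogenous reference. Mean ± SEM, experiments repeated at least three times.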

[9] = molecular target: Glutamate NMDA receptor; GRIN1/GRIN2A (Homo sapiens, UniProt Q05586+Q12879); test: Antagonist activity at GluN1a/GluN2A (unknown origin) expressed in Xenopus laevis oocytes at -60 mV holding potential by voltage clamp method; assay type: cell-based
In short: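 Rat-free detail absent; GluN1-1a/GluN2A cRNA (1:1 by weight) injected into defolliculated oocytes, kept 3–4 days at 18 °C in modified Barth's media. Two-electrode voltage clamp at -60 mV, perfusion with 96 mM NaCl, 2 mM KCl, 1.8 mM CaCl2, 10 mM HEPES pH 7.5. Currents evoked by 100 μM NMDA + 10 μM glycine; compound 0.01–100 μM added at steady state until new plateau; % control fit to Hill equation for IC50; ≥5 oocytes.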

SH-SY5Y [10] = test: Cytoprotective activity in human SH-SY5Y cells assessed as increase in Nrf2 mRNA expression level at 10 uM incubated for 6 hrs by RT-PCR analysis; assay type: functional, cell-based; in short: as §2
SH-SY5Y [11] = test: Cytotoxicity against human SH-SY5Y cells assessed as reduction in cell viability up to 50 uM incubated for 24 hrs by MTT assay; assay type: cell-based; in short: as §1

Glutamate NMDA receptor; GRIN1/GRIN2A, sequence (Q12879 whole entry, other chains not shown, the tested form may be a part): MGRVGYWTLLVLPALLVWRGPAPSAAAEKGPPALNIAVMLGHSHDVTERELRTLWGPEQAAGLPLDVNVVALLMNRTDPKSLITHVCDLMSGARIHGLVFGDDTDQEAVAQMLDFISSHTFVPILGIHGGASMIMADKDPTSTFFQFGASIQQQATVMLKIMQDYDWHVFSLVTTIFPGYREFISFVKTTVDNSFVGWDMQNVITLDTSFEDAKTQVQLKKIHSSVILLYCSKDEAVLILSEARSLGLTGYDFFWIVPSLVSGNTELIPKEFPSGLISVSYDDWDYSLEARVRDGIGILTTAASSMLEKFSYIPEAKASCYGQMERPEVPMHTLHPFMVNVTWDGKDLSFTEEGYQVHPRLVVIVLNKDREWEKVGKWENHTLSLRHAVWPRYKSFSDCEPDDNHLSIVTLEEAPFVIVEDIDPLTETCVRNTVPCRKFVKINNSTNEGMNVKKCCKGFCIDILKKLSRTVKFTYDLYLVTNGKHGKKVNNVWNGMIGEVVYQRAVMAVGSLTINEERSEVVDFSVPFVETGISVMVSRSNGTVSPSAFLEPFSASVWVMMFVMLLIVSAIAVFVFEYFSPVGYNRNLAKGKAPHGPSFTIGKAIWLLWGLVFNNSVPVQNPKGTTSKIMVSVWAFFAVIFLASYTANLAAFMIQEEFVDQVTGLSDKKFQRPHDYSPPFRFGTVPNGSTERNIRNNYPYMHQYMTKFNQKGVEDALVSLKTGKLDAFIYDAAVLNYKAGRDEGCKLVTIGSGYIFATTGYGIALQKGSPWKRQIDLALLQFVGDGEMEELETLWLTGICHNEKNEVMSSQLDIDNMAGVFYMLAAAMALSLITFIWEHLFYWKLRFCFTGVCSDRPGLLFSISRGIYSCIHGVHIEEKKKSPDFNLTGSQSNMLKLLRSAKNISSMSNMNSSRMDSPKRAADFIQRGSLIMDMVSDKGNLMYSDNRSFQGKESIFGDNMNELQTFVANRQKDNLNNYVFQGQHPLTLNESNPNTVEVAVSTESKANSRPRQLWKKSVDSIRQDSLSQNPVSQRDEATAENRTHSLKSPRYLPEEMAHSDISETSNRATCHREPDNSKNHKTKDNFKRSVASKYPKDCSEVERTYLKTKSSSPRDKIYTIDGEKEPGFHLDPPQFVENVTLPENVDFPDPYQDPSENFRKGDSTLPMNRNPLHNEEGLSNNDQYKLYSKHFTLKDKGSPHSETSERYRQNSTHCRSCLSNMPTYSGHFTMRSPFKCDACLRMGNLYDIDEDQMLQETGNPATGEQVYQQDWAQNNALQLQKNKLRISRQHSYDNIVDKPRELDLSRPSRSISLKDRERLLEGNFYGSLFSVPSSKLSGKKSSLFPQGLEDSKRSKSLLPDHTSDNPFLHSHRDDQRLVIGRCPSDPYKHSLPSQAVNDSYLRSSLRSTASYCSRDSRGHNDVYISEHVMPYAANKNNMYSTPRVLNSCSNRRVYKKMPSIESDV

Row | Structure (SMILES) | Activity (SH-SY5Y [1]) | fold change (FC) (SH-SY5Y [2]) | activation (Homo sapiens) | Activity (H4 [3]) | Activity (SH-SY5Y [4]) | Activity (SH-SY5Y [5]) | Activity (SH-SY5Y [6]) | Activity (H4 [7]) | Activity (SH-SY5Y [8]) | IC50 [9] [µM] | Activity (SH-SY5Y [10]) | Activity (SH-SY5Y [11])
1 | COc1cc(/C=C/C(=O)NCCCCCCNC23CC4CC(C)(CC(C)(C4)C2)C3)ccc1O | Active | 2 | Active | Non-Toxic | Dose-dependent effect | Non-Toxic | Active | Non-Toxic | 150% | 6.9 | Active | 
2 | COc1cc(/C=C/C(=O)NCCNC(=O)C23CC4(C)CC(C)(CC(N)(C4)C2)C3)ccc1O |  |  |  |  |  |  |  |  |  | > 100 |  | 
3 | COc1cc(/C=C/C(=O)NCCCCCNC23CC4CC(C)(CC(C)(C4)C2)C3)ccc1O | Active |  | inactive | Non-Toxic |  | Non-Toxic | Active | Non-Toxic | inactive | 14.1 | inactive | 
4 | COc1cc(/C=C/C(=O)O)ccc1O [FERULATE] | Active |  | inactive |  |  | Non-Toxic | Active |  | inactive |  | inactive | Non-Toxic
5 | COc1cc(/C=C/C(=O)NCCCCNC(=O)C23CC4(C)CC(C)(CC(N)(C4)C2)C3)ccc1O |  |  |  |  |  |  |  |  |  | > 100 |  | 
6 | COc1cc(/C=C/C(=O)NCCCCNC23CC4CC(C)(CC(C)(C4)C2)C3)ccc1O | Active |  | inactive | Non-Toxic |  | Non-Toxic | Active | Non-Toxic | inactive | 23.9 | inactive | Non-Toxic
7 | COc1cc(/C=C/C(=O)NCCCNC(=O)C23CC4(C)CC(C)(CC(N)(C4)C2)C3)ccc1O |  |  |  |  |  |  |  |  |  | > 100 |  | 
8 | COc1cc(/C=C/C(=O)NCCCNC23CC4CC(C)(CC(C)(C4)C2)C3)ccc1O |  |  |  |  |  |  |  |  |  | > 100 |  | 
